High-throughput results (PubChem BioAssay)
In the library only some 3.2% were active in any assay of this set; here they are far more common.
MEKK2 WT-MEK5 = raises or lowers MEK5 binding to wildtype human MEKK2 PB1 domain; bead flow cytometry, Alexa488-MEK5 binding to MEKK2 WT; actives lie on both sides; binding response (% of control), % at 10 µM; 290,000 tested, 1.1% active; in the data active means binding response below about 67% or above about 130%; inconclusive means no clear call, values can overlap the other calls; inactive means in between
MEKK3 PB1 HTS = MEKK3-MEK5 PB1 interaction, increase or decrease | bead-based flow cytometry, Alexa488-MEK5 binding to MEKK3; actives lie on both sides; 0 = blocked by unlabeled MEK5, 100 = vehicle | AID 1529 | 290,000 tested, 1.4% active | Q99759 | binding response (% of control), % at 10 µM;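 active means binding response more than 3 SD above or below the average of its plate-row segment, actives on both sides; inconclusive means wells at one plate position flagged as instrument error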;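 further: Alexa488 bead fluorescence after subtracting the streptavidin-only scavenger bead signal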
UBC13 polyUb = blocks human UBC13 polyubiquitin chain formation; TR-FRET; P61088; 330,000 tested, 0.47% active; inhibition, % at 20 µM; in the data active means inhibition above about 45%, passing the limit was not always enough; inconclusive means no clear call, values can overlap the other calls
DSG3 Ab inh = inhibitors of pemphigus antibody binding to human desmoglein-3; AID 588358; DSG3-coupled beads, scFv-anti-DSG3-GFP binding, flow cytometry; active compounds read low; 310,000 tested, 0.48% active; binding (percent of control), % at 10 µM;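 active means binding more than 3 SD below its plate's average and above zero; inconclusive means below that plate limit but binding exactly zero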;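 further: hits lower antibody fragment binding to DSG3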
Target sequence (P32926 whole entry, looked up, the tested form may be a part): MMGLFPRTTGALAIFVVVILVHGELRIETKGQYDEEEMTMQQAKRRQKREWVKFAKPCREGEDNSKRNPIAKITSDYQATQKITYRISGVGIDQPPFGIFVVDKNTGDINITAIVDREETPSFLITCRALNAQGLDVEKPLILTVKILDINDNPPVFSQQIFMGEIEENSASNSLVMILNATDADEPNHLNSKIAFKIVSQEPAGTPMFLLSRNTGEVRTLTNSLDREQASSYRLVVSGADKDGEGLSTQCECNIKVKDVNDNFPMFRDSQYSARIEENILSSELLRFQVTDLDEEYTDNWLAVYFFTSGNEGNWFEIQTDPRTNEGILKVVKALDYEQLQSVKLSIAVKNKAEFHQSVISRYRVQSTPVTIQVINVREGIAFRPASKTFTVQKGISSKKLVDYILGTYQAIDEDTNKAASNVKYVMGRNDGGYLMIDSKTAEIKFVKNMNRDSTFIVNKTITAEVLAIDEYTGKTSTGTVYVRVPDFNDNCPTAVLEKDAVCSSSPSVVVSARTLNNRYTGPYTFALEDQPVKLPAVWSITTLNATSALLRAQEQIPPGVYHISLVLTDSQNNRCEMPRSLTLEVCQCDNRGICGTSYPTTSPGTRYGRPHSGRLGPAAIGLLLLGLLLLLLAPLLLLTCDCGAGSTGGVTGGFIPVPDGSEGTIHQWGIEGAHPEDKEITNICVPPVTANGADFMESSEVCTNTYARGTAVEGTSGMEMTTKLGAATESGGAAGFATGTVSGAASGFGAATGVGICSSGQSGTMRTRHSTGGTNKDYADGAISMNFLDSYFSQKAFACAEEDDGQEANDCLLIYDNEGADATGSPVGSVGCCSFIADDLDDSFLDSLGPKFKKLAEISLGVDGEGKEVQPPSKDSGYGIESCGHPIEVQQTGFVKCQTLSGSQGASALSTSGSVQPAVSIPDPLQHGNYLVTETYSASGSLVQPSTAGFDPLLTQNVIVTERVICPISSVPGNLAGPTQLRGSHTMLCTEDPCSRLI
MEKK2mut PB1 HTS = signal of MEK5 binding to mutant human MEKK2 PB1 domain | bead flow cytometry, Alexa488-MEK5 binding to MEKK2 mutant | percent response, % at 10 µM | 290,000 tested, 0.35% active | AID 1530; in the data active means percent response above about 24%, passing the limit was not always enough
Apaf1 inhib = inhibitors of human Apaf-1 apoptosome; reconstituted apoptosome caspase-3 activity, DEVD-Rh110 fluorescence; inhibition, % at 20 µM; 330,000 tested, 0.71% active; AID 489030; active means inhibition of at least 40% at 20 µM;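 further: plate controls were DMSO wells for no effect and DEVD-CHO caspase inhibitor wells for full effect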
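Assay system – apoptosome proteins · Medium – Hepes buffer, pH 7.5 · Also added – cytochrome c with DEVD-Rh110 · Timing – 30 min compound preincubation, 50 min activation, room temperature · Detection – Rh110 fluorescence, excitation 480 nm, emission 540 nm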
MEKK2wt confirm = raises or lowers MEK5 binding to wildtype human MEKK2, retest; shares compounds with MEKK3 PB1 HTS; bead flow cytometry, Alexa488-MEK5 binding to MEKK2 WT; actives lie on both sides; binding response (% of control), % at 10 µM; 5,900 tested, 2.4% active; AID 1892; in the data active means binding response below about 16% or above about 210%; inactive means in between
MEKK2mut confirm = signal of MEK5 binding to mutant human MEKK2, retest; shares compounds with MEKK3 PB1 HTS; bead flow cytometry, Alexa488-MEK5 binding to MEKK2 mutant; percent response, % at 10 µM; 5,900 tested, 2% active; AID 1893; in the data active means percent response mostly above about 71%, no sharp cut-off; inactive means mostly below about 38%;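 further: higher means compound restores mutant binding toward wildtype level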
MEKK3-MEK5 inh = confirmation of inhibitors of MEK5 binding to human MEKK3; shares compounds with MEKK3 PB1 HTS; bead flow cytometry, Alexa488-MEK5 binding to MEKK3; active compounds read low; binding response (% of control), % at 10 µM; 5,900 tested, 1.8% active; AID 1894;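 active means binding response below 72% of control, or above a set upper limit, though filed actives all read lower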;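 further: 100% = DMSO only wells and 0% = binding blocked by excess unlabeled MEK5; lower values mean stronger disruption of MEK5 binding to MEKK3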
Casp3 UBC13 ctr = counter-screen for UBC13 inhibitors: human caspase-3 inhibition | shares compounds with UBC13 polyUb | Recombinant caspase-3, Caspase-Glo 3/7 luminescence, 60 min | inhibition, % at 20 µM | 1,400 tested, 4% active;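 active means mean inhibition across replicates above about 26%, limit read from the data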;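 further: plate controls were DMSO with caspase-3 for no effect and DMSO wells lacking enzyme for full effect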
UBC13 conf = human UBC13 polyubiquitin inhibition, confirmed; shares compounds with UBC13 polyUb; UBC13 polyubiquitination, TR-FRET, biochemical; inhibition, % at 10 µM; 1,400 tested, 68% active; AID 488859; in the data active means inhibition above about 45%; inconclusive means no clear call, values can overlap the other calls
Apaf-1 inh conf2 = confirmation of Apaf-1 inhibitors | reconstituted apoptosome, caspase-3 DEVD-Rh110 fluorescence | shares compounds with Apaf1 inhib | 1,800 tested, 25% active | AID 504614 | inhibition, % at 20 µM;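 active means mean inhibition of at least 40% at 20 µM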;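 further: plate controls were DMSO wells for no effect and DEVD-CHO caspase inhibitor control wells for full effect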
Rh110 interf inh = interferes with Rh110 fluorescence, flagging false Apaf-1 inhibitors | shares compounds with Apaf1 inhib | 1,800 tested, under 10 active | activation (fluorescence interference), % at 20 µM | Rh110 fluorescence interference, quenched caspase reaction;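 active means signal rise of 40% or more at 20 µM, treated as a fluorescence artifact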
Apaf1 inh interf = counter-screen for Apaf-1 inhibitors: fluorescence interference, dose response; AID 588538; IC50, µM; shares compounds with Apaf1 inhib; fluorescence interference counterscreen, Apaf-1 assay format; 460 tested, under 10 active; call rule not given here
Numbers without * were called inactive; ? = inconclusive; . = no result shown; [ ] = another dose, or the depositor's remark.

SMILES | MEKK2 WT-MEK5 | MEKK3 PB1 HTS | UBC13 polyUb | DSG3 Ab inh | MEKK2mut PB1 HTS | Apaf1 inhib | MEKK2wt confirm | MEKK2mut confirm | MEKK3-MEK5 inh | Casp3 UBC13 ctr | UBC13 conf | Apaf-1 inh conf2 | Rh110 interf inh | others
CCCCCCCCCCC[N+](C)(C)CC/C=C1/c2ccccc2Sc2ccc(Cl)cc21 | 278.0* | 97.0 | 105.9* | 107.6 | 143.0* | 74.9* | 195.0 | 60.0 | 111.0 | 2.7 | 118.4* | 87.6* | 28.3 | Apaf1 inh interf=>100
Cc1ccc(C(=O)OCC(=O)NNC(=O)c2cccs2)c(O)c1 | . | . | 1.3 | 94.4 | . | 1.4 | . | . | . | . | . | . | .
COc1ccc(C[C@H]2CN3C(=NC[C@@H]3C(C)C)N2C[C@H](C)NC(=O)c2ccc(C)c(Br)c2)cc1 | 153.0* | 107.0 | 54.4* | 112.3 | 37.0 | 48.1* | 141.0 | 19.0 | 108.0 | -1.3 | 43.7 | 17.8 | 11.1
CN(C)CC/C=C1\c2ccccc2Sc2ccc(Cl)cc21 | 164.0* | 72.0*[inhibitor] | 11.8 | 98.4 | 17.0 | 49.1* | 136.0 | 16.0 | 99.0 | . | . | 15.5 | 5.5
COc1ccc(C[C@H]2CN3C(=NC[C@@H]3Cc3ccccc3)N2CCNC(=O)c2ccc(C)c(Br)c2)cc1 | 271.0* | 109.0 | 88.1* | 106.0 | 132.0* | 64.9* | 200.0 | 56.0 | 102.0 | 0.7 | 55.8* | 34.5 | -17.4
CCCCCCCCCC[N+](C)(C)CC/C=C1/c2ccccc2Sc2ccc(Cl)cc21 | 291.0* | 108.0 | 107.1* | 104.4 | 147.0* | 81.2* | 321.0* | 172.0* | 115.0 | -2.2 | 118.6* | 88.4* | 36.1 | Apaf1 inh interf=>100
O=C(N=C1c2ccccc2CN1c1ccc(F)c(F)c1)c1cccnc1 | 101.0 | 107.0 | 0.4 | 102.6 | -1.0 | -9.7 | . | . | . | . | . | . | .
O=C(CC1Nc2ccccc2NC1=O)c1ccccc1 (stereo unspecified) | 104.0 | 100.0 | -26.5 | . | 21.0 | 10.3 | . | . | . | . | . | . | .
Cc1ccc([C@@H]2C[C@H]3[C@@H](CN2S(=O)(=O)c2ccc(Cl)cc2)C(=O)C[C@@H](c2ccc(C)cc2)N3S(=O)(=O)c2ccc(Cl)cc2)cc1 | . | . | . | 97.8 | . | . | . | . | . | . | . | . | .
O=C(N1CCCCC1)N1CCN(C(c2ccccc2)c2ccccc2)CC1 | 103.0 | 106.0 | -1.4 | 93.9 | 0.0 | 22.5 | . | . | . | . | . | . | .
Cc1cc(S(=O)(=O)Nc2ncnc3sccc23)ccc1F | . | . | . | 100.6 | . | . | . | . | . | . | . | . | .
COc1ccc(C[C@H]2CN3C(=NC[C@H]3Cc3ccccc3)N2CCNC(=O)c2ccc(C)c(Br)c2)cc1 | 154.0* | 105.0 | 71.9* | 109.2 | 27.0* | 42.9* | 176.0 | 26.0 | 105.0 | -2.3 | 61.3* | 40.6* | 10.6 | Apaf1 inh interf=>100
COc1ccccc1C(CNC(=O)CCNS(=O)(=O)c1ccc(Br)cc1)N1CCCC1 (stereo unspecified) | . | . | . | 118.4 | . | . | . | . | . | . | . | . | .
Cc1ccc2c(c1)[C@H]1[C@H](CO2)[C@H](c2ccccc2)[C@]2(C)C(=O)N(C)CC(=O)N12 | . | . | . | 107.5 | . | . | . | . | . | . | . | . | .
O=C(CC1C(=O)NCCN1Cc1c(F)cccc1Cl)NCc1ccccc1 (stereo unspecified) | 91.0 | 96.0 | 2.5 | 102.7 | -11.0 | 16.6 | . | . | . | . | . | . | .
